Tests used:
HIV-1 PR [1] = target: T1, HIV-1 PR (Human immunodeficiency virus type 1 group M subtype B, UniProt P04585); type: biochemical
[2] = test system: HIV replication in TZM-bl cells; assay: Viral replication inhibition assay, luciferase reporter; type: cell-based; conditions: doses of 50 μM or higher, MOI = 0.01
Summary of the method: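 TZM-bl cells (HeLa-derived; CD4, CCR5, CXCR4; tat-driven luciferase) were seeded at 1×10^4 cells/mL and incubated overnight. The medium was then replaced with replication-competent pNL4-3 HIV or mock, in medium with carrier or test compound at final 25, 50 or 100 μM. Final DMSO was 0.25%. Conditions were run in triplicate. On the indicated days post infection, cells were PBS-washed and luciferase was read. RLU was expressed relative to the untreated control.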

MT-4 cells = assay: Endpoint cytotoxicity assay, viable cells by trypan-blue dye exclusion; type: cell-based; conditions: three days, Figure 5; for general cytotoxicity to MT-4 cells: at 100 μM; for general cytotoxicity: tolerated by MT-4 cells: up to 50 μM
Summary of the method: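 Uninfected MT-4 cells were seeded at 2 × 10^5 cells/ml, in triplicate, in medium with carrier only or test compound at 10, 50 or 100 μM. Compounds were dissolved in DMSO and diluted in medium to a final DMSO of 0.25%. Incubation was 37 °C, 5% CO2. After three days, viable cells were counted by trypan-blue dye exclusion.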

Compound solubility = type: physicochemical
HIV-1 PR [3] = target: T1, HIV-1 PR; assay: Michaelis-Menten kinetics, mode of inhibition; type: biochemical; conditions: Michaelis-Menten analysis, Figure 4

Row | Structure (SMILES) | Ki (HIV-1 PR [1]) [µM] | other results
1 | CC1=N[C@H](CC(C)C)C(=O)N(CC(=O)O)c2cc(C(=O)O)ccc21 [Compound 9l, (R)-1-(Carboxymethyl)-3-isobutyl-5-methyl-2-oxo-2,3-dihydro-1H-benzo[e][1,4]diazepine-8-carboxylic acid] | > 200 | 
2 | CC1=NCC(=O)Nc2cc(C(=O)OC(C)(C)C)ccc21 [Compound 6a, tert-Butyl 5-methyl-2-oxo-2,3-dihydro-1H-benzo[e][1,4]diazepine-8-carboxylate] | > 200 | 
3 | CC1=N[C@H](CC(C)C)C(=O)N(Cc2ccncc2)c2cc(C(=O)OC(C)(C)C)ccc21 [Compound 8m, (R)-tert-Butyl 3-isobutyl-5-methyl-2-oxo-1-(pyridin-4-ylmethyl)-2,3-dihydro-1H-benzo[e][1,4]diazepine-8-carboxylate] | > 200 | 
4 | CC1=N[C@H](CC(C)C)C(=O)N(Cc2ccccc2)c2cc(C(=O)OC(C)(C)C)ccc21 [Compound 8h, (R)-tert-Butyl 1-benzyl-3-isobutyl-5-methyl-2-oxo-2,3-dihydro-1H-benzo[e][1,4]diazepine-8-carboxylate] | > 200 | 
5 | CC1=N[C@@H](C)C(=O)Nc2cc(C(=O)OC(C)(C)C)ccc21 [Compound 6b, (S)-tert-Butyl 3,5-dimethyl-2-oxo-2,3-dihydro-1H-benzo[e][1,4]diazepine-8-carboxylate] | > 200 | 
6 | CC1=N[C@@H](Cc2ccccc2)C(=O)Nc2cc(C(=O)O)ccc21 [Compound 7f, (S)-3-Benzyl-5-methyl-2-oxo-2,3-dihydro-1H-benzo[e][1,4]diazepine-8-carboxylic acid] | > 200 | 
7 | CC1=N[C@H](CC(C)C)C(=O)N(Cc2ccncc2)c2cc(C(=O)O)ccc21 [Compound 9m, (R)-3-Isobutyl-5-methyl-2-oxo-1-(pyridin-4-ylmethyl)-2,3-dihydro-1H-benzo[e][1,4]diazepine-8-carboxylic acid] | > 200 | 
8 | CC1=N[C@H](CC(C)C)C(=O)N(CC(C)C)c2cc(C(=O)O)ccc21 [Compound 9k, (R)-1,3-Diisobutyl-5-methyl-2-oxo-2,3-dihydro-1H-benzo[e][1,4]diazepine-8-carboxylic acid] | > 200 | 
9 | CCCCCCNC(=O)CN1C(=O)[C@@H](CC(C)C)N=C(C)c2ccc(C(=O)OC(C)(C)C)cc21 [Compound 8q, (R)-tert-Butyl 3-isobutyl-5-methyl-2-oxo-1-(2-oxo-2-(hexylamino)ethyl)-2,3-dihydro-1H-benzo[e][1,4]diazepine-8-carboxylate] | > 200 | 
10 | CC1=N[C@H](CC(C)C)C(=O)N(Cc2ccccc2)c2cc(C(=O)O)ccc21 [Compound 9h, (R)-1-Benzyl-3-isobutyl-5-methyl-2-oxo-2,3-dihydro-1H-benzo[e][1,4]diazepine-8-carboxylic acid] | > 200 | 
11 | CCCCCCCCCCNC(=O)CN1C(=O)[C@@H](CC(C)C)N=C(C)c2ccc(C(=O)O)cc21 [Compound 9o, (R)-3-Isobutyl-5-methyl-2-oxo-1-(2-oxo-2-(decylamino)ethyl)-2,3-dihydro-1H-benzo[e][1,4]diazepine-8-carboxylic acid] |  | inhibition of HIV replication within cells (RLU relative to control) [2]: appeared to inhibit HIV replication; general cytotoxicity to MT-4 cells (MT-4 cells): particularly cytotoxic; general cytotoxicity: tolerated by MT-4 cells (MT-4 cells): tolerated; solubility (Compound solubility): poor solubility; mode of inhibition (HIV-1 PR [3]): competitive inhibitor
12 | CCCCCCCCCCNC(=O)CN1C(=O)[C@@H](CC(C)C)N=C(C)c2ccc(C(=O)OC(C)(C)C)cc21 [Compound 8o, (R)-tert-Butyl 3-isobutyl-5-methyl-2-oxo-1-(2-oxo-2-(decylamino)ethyl)-2,3-dihydro-1H-benzo[e][1,4]diazepine-8-carboxylate] | > 200 | 
13 | CC1=N[C@H](CC(C)C)C(=O)N(Cc2ccc(-c3ccccc3)cc2)c2cc(C(=O)O)ccc21 [Compound 9j, (R)-1-([1,1′-Biphenyl]-4-ylmethyl)-3-isobutyl-5-methyl-2-oxo-2,3-dihydro-1H-benzo[e][1,4]diazepine-8-carboxylic acid] |  | inhibition of HIV replication within cells (RLU relative to control) [2]: appeared to inhibit HIV replication; general cytotoxicity to MT-4 cells (MT-4 cells): particularly cytotoxic; general cytotoxicity: tolerated by MT-4 cells (MT-4 cells): tolerated
14 | CC1=N[C@H](CC(C)C)C(=O)N(CC(=O)N2CCN(C(=O)OCC3c4ccccc4-c4ccccc43)CC2)c2cc(C(=O)OC(C)(C)C)ccc21 [Compound 8t, (R)-tert-Butyl 1-(2-(4-(((9H-fluoren-9-yl)methoxy)carbonyl)piperazin-1-yl)-2-oxoethyl)-3-isobutyl-5-methyl-2-oxo-2,3-dihydro-1H-benzo[e][1,4]diazepine-8-carboxylate] | > 200 | 
15 | CCC(C)[C@@H]1N=C(C)c2ccc(C(=O)OC(C)(C)C)cc2NC1=O (stereo in doubt) [Compound 6e, (S)-tert-Butyl 3-((R)-sec-butyl)-5-methyl-2-oxo-2,3-dihydro-1H-benzo[e][1,4]diazepine-8-carboxylate] | > 200 | 
16 | CC1=N[C@H](CC(C)C)C(=O)N(CC(=O)N2CCN(C(=O)OCc3ccccc3)CC2)c2cc(C(=O)OC(C)(C)C)ccc21 [Compound 8s, (R)-tert-Butyl 1-(2-(4-((benzyloxy)carbonyl)piperazin-1-yl)-2-oxoethyl)-3-isobutyl-5-methyl-2-oxo-2,3-dihydro-1H-benzo[e][1,4]diazepine-8-carboxylate] | > 200 | 
17 | CC1=N[C@@H](C)C(=O)Nc2cc(C(=O)O)ccc21 [Compound 7b, (S)-3,5-Dimethyl-2-oxo-2,3-dihydro-1H-benzo[e][1,4]diazepine-8-carboxylic acid] | > 200 | 
18 | CC1=N[C@H](CC(C)C)C(=O)Nc2cc(C(=O)OC(C)(C)C)ccc21 [Compound 6d, (R)-tert-Butyl 3-isobutyl-5-methyl-2-oxo-2,3-dihydro-1H-benzo[e][1,4]diazepine-8-carboxylate] | > 200 | 
19 | CC1=N[C@H](CC(C)C)C(=O)N(CC(=O)N2CCNCC2)c2cc(C(=O)O)ccc21 [Compound 9r, (R)-3-Isobutyl-5-methyl-2-oxo-1-(2-oxo-2-(piperazin-1-yl)ethyl)-2,3-dihydro-1H-benzo[e][1,4]diazepine-8-carboxylic acid] | > 200 | 
20 | CC1=N[C@H](CC(C)C)C(=O)N(Cc2ccc(C3CCCCC3)cc2)c2cc(C(=O)O)ccc21 [Compound 9d, (R)-1-(4-Cyclohexylbenzyl)-3-isobutyl-5-methyl-2-oxo-2,3-dihydro-1H-benzo[e][1,4]diazepine-8-carboxylic acid] |  | inhibition of HIV replication within cells (RLU relative to control) [2]: appeared to inhibit HIV replication; general cytotoxicity to MT-4 cells (MT-4 cells): particularly cytotoxic; general cytotoxicity: tolerated by MT-4 cells (MT-4 cells): tolerated
21 | CC1=N[C@H](Cc2ccccc2)C(=O)Nc2cc(C(=O)O)ccc21 [Compound 7g, (R)-3-benzyl-5-methyl-2-oxo-2,3-dihydro-1H-benzo[e][1,4]diazepine-8-carboxylic acid] | > 200 | 
22 | CCCCCCCCCCCCCCCCNC(=O)CN1C(=O)[C@@H](CC(C)C)N=C(C)c2ccc(C(=O)O)cc21 [Compound 9p, (R)-3-isobutyl-5-methyl-2-oxo-1-(2-oxo-2-(hexadecylamino)ethyl)-2,3-dihydro-1H-benzo[e][1,4]diazepine-8-carboxylic acid] |  | inhibition of HIV replication within cells (RLU relative to control) [2]: appeared to inhibit HIV replication; general cytotoxicity to MT-4 cells (MT-4 cells): particularly cytotoxic; general cytotoxicity: tolerated by MT-4 cells (MT-4 cells): All but 9p were tolerated
23 | CC1=N[C@@H](CC(C)C)C(=O)Nc2cc(C(=O)O)ccc21 [Compound 7c, (S)-3-Isobutyl-5-methyl-2-oxo-2,3-dihydro-1H-benzo[e][1,4]diazepine-8-carboxylic acid] | > 200 | 
24 | CC1=N[C@H](CC(C)C)C(=O)Nc2cc(C(=O)O)ccc21 [Compound 7d, (R)-3-Isobutyl-5-methyl-2-oxo-2,3-dihydro-1H-benzo[e][1,4]diazepine-8-carboxylic acid] | > 200 | 
